Reference: ChEMBL document CHEMBL1255444, “In vitro antibacterial activities of JNJ-Q2, a new broad-spectrum fluoroquinolone” (Antimicrob Agents Chemother, 2010)
In brackets after ≈: the same amount, converted by molar mass.

Legend:
Type in all cases: functional
Proteus mirabilis = assay: Antibacterial activity against Proteus mirabilis by broth microdilution method
Method in brief: (§1)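 MICs by CLSI M07-A7 broth microdilution in cation-adjusted Mueller-Hinton medium. For S. pneumoniae the medium was supplemented with 5% lysed horse blood. CLSI quality control strains were run alongside as appropriate.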

Citrobacter freundii = assay: Antibacterial activity against Citrobacter freundii by broth microdilution method; method in brief: as §1
Escherichia coli = assay: Antibacterial activity against ciprofloxacin-resistant Escherichia coli by broth microdilution method
Method in brief: (§2)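 CLSI M07-A7 broth microdilution MIC. Medium was cation-adjusted Mueller-Hinton broth. For S. pneumoniae it was Mueller-Hinton supplemented with 5% lysed horse blood. CLSI quality-control strains were included as appropriate.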

Moraxella catarrhalis = assay: Antibacterial activity against Moraxella catarrhalis by broth microdilution method; method in brief: as §1
Haemophilus influenzae = assay: Antibacterial activity against Haemophilus influenzae by broth microdilution method; method in brief: as §1
Serratia marcescens = assay: Antibacterial activity against Serratia marcescens by broth microdilution method; method in brief: as §1
Streptococcus pneumoniae [1] = assay: Antibacterial activity against Streptococcus pneumoniae ATCC 49619 by broth microdilution method; method in brief: as §1
[2] = system: Staphylococcus epidermidis; assay: Antibacterial activity against methicillin-resistant Staphylococcus epidermidis by broth microdilution method
Pseudomonas aeruginosa = assay: Antibacterial activity against Pseudomonas aeruginosa ATCC 27853 by broth microdilution method; method in brief: as §1
Streptococcus pneumoniae [3] = assay: Antibacterial activity against ciprofloxacin-resistant Streptococcus pneumoniae by broth microdilution method; method in brief: as §2
Enterobacter cloacae = assay: Antibacterial activity against Enterobacter cloacae by broth microdilution method
Klebsiella aerogenes = assay: Antibacterial activity against Enterobacter aerogenes by broth microdilution method; method in brief: as §1
Klebsiella pneumoniae = assay: Antibacterial activity against Klebsiella pneumoniae by broth microdilution method; method in brief: as §1
Providencia stuartii = assay: Antibacterial activity against Providencia stuartii by broth microdilution method; method in brief: as §1
[4] = system: Staphylococcus epidermidis; assay: Antibacterial activity against methicillin-, ciprofloxacin-resistant Staphylococcus epidermidis by broth microdilution method
[5] = system: Staphylococcus epidermidis; assay: Antibacterial activity against methicillin-susceptible Staphylococcus epidermidis by broth microdilution method
Staphylococcus aureus [6] = assay: Antibacterial activity against methicillin-resistant Staphylococcus aureus by broth microdilution method; method in brief: as §2
Staphylococcus aureus [7] = assay: Antibacterial activity against Staphylococcus aureus […] by broth microdilution method; method in brief: as §2
Enterococcus faecalis = assay: Antibacterial activity against Enterococcus faecalis ATCC 29212 by broth microdilution method; method in brief: as §1
Staphylococcus aureus [8] = assay: Antibacterial activity against methicillin-susceptible Staphylococcus aureus by broth microdilution method
Enterococcus faecium = assay: Antibacterial activity against Enterococcus faecium by broth microdilution method; method in brief: as §1
Staphylococcus aureus [9] = assay: Antibacterial activity against methicillin-, ciprofloxacin-resistant Staphylococcus aureus by broth microdilution method; method in brief: as §2

Which MIC50 (Proteus mirabilis) does the source give for `CO/N=C1\CN(c2nc3c(cc2F)c(=O)c(C(=O)O)cn3C2CC2)CC1CN` (configuration not stated) [GEMIFLOXACIN] here?
Its MIC50 is 0.12 µg/mL (≈ 0.308 µM).

And the MIC90 (Proteus mirabilis)?
The MIC90 was 0.25 µg/mL (≈ 0.642 µM).

What about the MIC50 (Citrobacter freundii) of the same molecule?
Its MIC50 is 1 µg/mL (≈ 2.57 µM).

And the MIC90 (Citrobacter freundii)?
The MIC90 was greater than 4 µg/mL.

And the MIC50 (Escherichia coli)?
The MIC50 was 32 µg/mL (≈ 82.2 µM).

And the MIC90 (Escherichia coli)?
The MIC90 was 64 µg/mL (≈ 164 µM).

What about the MIC (Moraxella catarrhalis) of the same molecule?
The MIC was no more than 0.015 µg/mL.

And the MIC50 (Moraxella catarrhalis)?
The MIC50 was no more than 0.015 µg/mL.

What about the MIC90 (Moraxella catarrhalis) of the same molecule?
Its MIC90 is no more than 0.015 µg/mL.

And the MIC50 (Haemophilus influenzae)?
Its MIC50 is no more than 0.004 µg/mL.

And the MIC90 (Haemophilus influenzae)?
The MIC90 was 0.008 µg/mL (≈ 0.0205 µM).

And the MIC50 (Serratia marcescens)?
The MIC50 was 0.25 µg/mL (≈ 0.642 µM).

And the MIC90 (Serratia marcescens)?
Its MIC90 is 0.5 µg/mL (≈ 1.28 µM).

And the MIC50 (Streptococcus pneumoniae [1])?
Its MIC50 is 0.03 µg/mL (≈ 0.077 µM).

And the MIC90 (Streptococcus pneumoniae [1])?
The MIC90 was 0.5 µg/mL (≈ 1.28 µM).

`C[C@H]1COc2c(N3CCN(C)CC3)c(F)cc3c(=O)c(C(=O)O)cn1c23.C[C@H]1COc2c(N3CCN(C)CC3)c(F)cc3c(=O)c(C(=O)O)cn1c23.O` [LEVOFLOXACIN] was tested. Which MIC50 (Escherichia coli) did it give?
The MIC50 was 16 µg/mL.

And the MIC90 (Escherichia coli)?
The MIC90 was 64 µg/mL.

And the MIC50 [2]?
Its MIC50 is 8 µg/mL.

What about the MIC90 [2] of the same molecule?
The MIC90 was 16 µg/mL.

And the MIC (Pseudomonas aeruginosa)?
Its MIC is 0.5 µg/mL.

And the MIC50 (Pseudomonas aeruginosa)?
The MIC50 was 0.5 µg/mL.

What about the MIC90 (Pseudomonas aeruginosa) of the same molecule?
The MIC90 was 2 µg/mL.

And the MIC50 (Streptococcus pneumoniae [3])?
Its MIC50 is 16 µg/mL.

And the MIC90 (Streptococcus pneumoniae [3])?
Its MIC90 is 64 µg/mL.

What about the MIC50 (Enterobacter cloacae) of the same molecule?
The MIC50 was 0.06 µg/mL.

What about the MIC90 (Enterobacter cloacae) of the same molecule?
The MIC90 was 0.12 µg/mL.

What about the MIC50 (Klebsiella aerogenes) of the same molecule?
Its MIC50 is 0.06 µg/mL.

And the MIC90 (Klebsiella aerogenes)?
The MIC90 was 0.06 µg/mL.

And the MIC50 (Klebsiella pneumoniae)?
The MIC50 was 0.06 µg/mL.

What about the MIC90 (Klebsiella pneumoniae) of the same molecule?
Its MIC90 is 0.12 µg/mL.

What about the MIC50 (Providencia stuartii) of the same molecule?
Its MIC50 is 16 µg/mL.

And the MIC90 (Providencia stuartii)?
The MIC90 was 64 µg/mL.

And the MIC50 [4]?
The MIC50 was 16 µg/mL.

And the MIC90 [4]?
The MIC90 was 16 µg/mL.

And the MIC [5]?
Its MIC is 0.12 µg/mL.

What about the MIC50 [5] of the same molecule?
The MIC50 was 0.12 µg/mL.

And the MIC90 [5]?
The MIC90 was 0.25 µg/mL.

How did the MIC50 (Streptococcus pneumoniae [1]) turn out when `CC1(C)S[C@@H]2[C@H](NC(=O)Cc3ccccc3)C(=O)N2[C@H]1C(=O)O` [PENICILLIN G] was run?
The MIC50 was 0.06 µg/mL (≈ 0.179 µM).

What about the MIC90 (Streptococcus pneumoniae [1]) of the same molecule?
Its MIC90 is 2 µg/mL (≈ 5.98 µM).

With `CN[C@H](CC(C)C)C(=O)N[C@H]1C(=O)N[C@@H](CC(N)=O)C(=O)N[C@H]2C(=O)N[C@H]3C(=O)N[C@H](C(=O)N[C@H](C(=O)O)c4cc(O)cc(O)c4-c4cc3ccc4O)[C@H](O)c3ccc(c(Cl)c3)Oc3cc2cc(c3O[C@@H]2O[C@H](CO)[C@@H](O)[C@H](O)[C@H]2O[C@H]2C[C@](C)(N)[C@H](O)[C@H](C)O2)Oc2ccc(cc2Cl)[C@H]1O` [VANCOMYCIN] as the molecule, how does the MIC50 (Staphylococcus aureus [6]) read?
The MIC50 was 1 µg/mL (≈ 0.69 µM).

What about the MIC90 (Staphylococcus aureus [6]) of the same molecule?
The MIC90 was 1 µg/mL (≈ 0.69 µM).

What about the MIC50 (Staphylococcus aureus [7]) of the same molecule?
Its MIC50 is 1 µg/mL (≈ 0.69 µM).

What about the MIC90 (Staphylococcus aureus [7]) of the same molecule?
The MIC90 was 1 µg/mL (≈ 0.69 µM).

What about the MIC50 [2] of the same molecule?
Its MIC50 is 2 µg/mL (≈ 1.38 µM).

What about the MIC90 [2] of the same molecule?
Its MIC90 is 2 µg/mL (≈ 1.38 µM).

What about the MIC50 (Enterococcus faecalis) of the same molecule?
Its MIC50 is 2 µg/mL (≈ 1.38 µM).

And the MIC90 (Enterococcus faecalis)?
The MIC90 was greater than 16 µg/mL.

What about the MIC50 (Staphylococcus aureus [8]) of the same molecule?
The MIC50 was 1 µg/mL (≈ 0.69 µM).

And the MIC90 (Staphylococcus aureus [8])?
Its MIC90 is 2 µg/mL (≈ 1.38 µM).

What about the MIC50 (Enterococcus faecium) of the same molecule?
Its MIC50 is greater than 16 µg/mL.

What about the MIC90 (Enterococcus faecium) of the same molecule?
The MIC90 was greater than 16 µg/mL.

What about the MIC50 [4] of the same molecule?
Its MIC50 is 2 µg/mL (≈ 1.38 µM).

And the MIC90 [4]?
The MIC90 was 2 µg/mL (≈ 1.38 µM).

What about the MIC50 (Staphylococcus aureus [9]) of the same molecule?
Its MIC50 is 1 µg/mL (≈ 0.69 µM).

And the MIC90 (Staphylococcus aureus [9])?
Its MIC90 is 1 µg/mL (≈ 0.69 µM).

And the MIC50 [5]?
Its MIC50 is 2 µg/mL (≈ 1.38 µM).

What about the MIC90 [5] of the same molecule?
Its MIC90 is 2 µg/mL (≈ 1.38 µM).
